Results published in ChEMBL document CHEMBL1125125, “Thiazolo[4,5-d]pyrimidine nucleosides. The synthesis of certain 3-beta-D-ribofuranosylthiazolo[4,5-d]pyrimidines as potential immunotherapeutic agents” (J Med Chem, 1990).

Assays:
[1] = system: Semliki Forest virus; experiment: Effect against semliki forest virus infection in mice at an ip dose of 100 mg/kg; 6/12; assay type: functional; conditions: route intraperitoneal
In short: (§1)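 Female Swiss Webster mice (about 20 g) received compound or placebo ip in aqueous 2% sodium bicarbonate as half-daily doses at -24 and -18 h before virus. […] Read-outs were survivors/total over 21 days and mean survival time of mice that died. Mice dying within a day or two of dosing were excluded. Significance was by two-tailed Fisher exact test.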

[2] = species: Mus musculus; experiment: Ability to activate CBA/CaJ Mice spleen cells to proliferate in vitro by measuring new DNA synthesis in a [3H]thymidine incorporation assay at 0.01 mM; assay type: functional
In short: (§2)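 Spleen cells from CBA/CaJ mice, 1 × 10^5 per 0.2 mL, cultured with compound for 48 h in total. [3H]thymidine (0.5 μCi/0.02 mL) was added after 24 h, then cells were harvested and uptake was counted in a β-counter. Results are CPM as mean ± SD of quadruplicate assays.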

[3] = species: Mus musculus; experiment: Ability to activate CBA/CaJ Mice spleen cells to proliferate in vitro by measuring new DNA synthesis in a [3H]thymidine incorporation assay at 0.20 mM; assay type: functional; in short: as §2
[4] = species: Mus musculus; experiment: Ability to activate CBA/CaJ Mice spleen cells to proliferate in vitro by measuring new DNA synthesis in a [3H]thymidine incorporation assay at 0 mM; assay type: functional; in short: as §2
[5] = system: YAC-1; experiment: (§3) In vivo effect on murine NK cell activity in isolated CBA/CaJ mice spleen cells and cytotoxicity measured against YAC-1 cells at a targetor ratio 50:1; assay type: functional, Mus musculus
In short: (§4)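 Female CBA/CaJ mice aged 6–8 weeks, two per group, received 150 mg/kg ip in 2% aqueous sodium bicarbonate as 75 mg/kg bid for one day; the placebo was vehicle. After 24 h, spleen cells were pooled and tested against YAC-1 targets in a 4-h 51Cr-release assay, in triplicate, at the stated effector:target ratio.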

[6] = system: Semliki Forest virus; experiment: Effect against semliki forest virus infection in mice at an ip dose of 100 mg/kg; assay type: functional; conditions: route intraperitoneal; in short: as §1
[7] = species: Mus musculus; experiment: Ability to activate CBA/CaJ Mice spleen cells to proliferate in vitro by measuring new DNA synthesis in a [3H]thymidine incorporation assay at 0.05 mM; assay type: functional; in short: as §2
[8] = system: YAC-1; experiment: (§5) In vivo effect on murine NK cell activity in isolated CBA/CaJ mice spleen cells and cytotoxicity measured against YAC-1 cells at a targetor ratio 100:1; assay type: functional, Mus musculus; in short: as §4
[9] = species: Mus musculus; experiment: Ability to activate CBA/CaJ Mice spleen cells to proliferate in vitro by measuring new DNA synthesis in a [3H]thymidine incorporation assay at 0.40 mM; assay type: functional; in short: as §2
[10] = system: Semliki Forest virus; experiment: Effect against semliki forest virus infection in mice at an ip dose of 200 mg/kg; 3/12; assay type: functional; conditions: route intraperitoneal; in short: as §1
[11] = system: Semliki Forest virus; experiment: Effect against semliki forest virus infection in mice at an ip dose of 200 mg/kg; assay type: functional; conditions: route intraperitoneal; in short: as §1
[12] = system: Mus musculus; experiment: Effect against semliki forest virus infection in mice at an ip dose of 100 mg/kg.; assay type: functional; conditions: route intraperitoneal; in short: as §1
[13] = system: YAC-1; experiment: In vivo effect on murine NK cell activity in isolated CBA/CaJ mice spleen cells and cytotoxicity measured against YAC-1 cells at a targetor ratio 100:1.; assay type: functional, Mus musculus; in short: as §4
[14] = system: Mus musculus; experiment: Effect against semliki forest virus infection in mice at an ip dose of 200 mg/kg; 2/11; assay type: functional; conditions: route intraperitoneal; in short: as §1
[15] = system: YAC-1; experiment: In vivo effect on murine NK cell activity in isolated CBA/CaJ mice spleen cells and cytotoxicity measured against YAC-1 cells at a targetor ratio 50:1.; assay type: functional, Mus musculus; in short: as §4
[16] = system: Mus musculus; experiment: Effect against semliki forest virus infection in mice at an ip dose of 100 mg/kg; 0/12; assay type: functional; conditions: route intraperitoneal; in short: as §1
[17] = system: Mus musculus; experiment: Effect against semliki forest virus infection in mice at an ip dose of 200 mg/kg.; assay type: functional; conditions: route intraperitoneal; in short: as §1
[18] = system: Mus musculus; experiment: Effect against semliki forest virus infection in mice at an ip dose of 200 mg/kg''; 11/11; assay type: functional; conditions: route intraperitoneal; in short: as §1
[19] = system: Mus musculus; experiment: Effect against semliki forest virus infection in mice at an ip dose of 100 mg/kg; 4/9; assay type: functional; conditions: route intraperitoneal; in short: as §1
[20] = system: YAC-1; experiment: as §5; assay type: organism-based; conditions: mouse; in short: as §4
[21] = system: YAC-1; experiment: as §3; assay type: organism-based; conditions: mouse; in short: as §4
[22] = system: Semliki Forest virus; experiment: Effect against semliki forest virus infection in mice at an ip dose of 200 mg/kg; 9/12; assay type: functional; conditions: route intraperitoneal; in short: as §1
[23] = system: Semliki Forest virus; experiment: Effect against semliki forest virus infection in mice at an ip dose of 200 mg/kg; 11/12; assay type: functional; conditions: route intraperitoneal; in short: as §1
[24] = system: Semliki Forest virus; experiment: Effect against semliki forest virus infection in mice at an ip dose of 100 mg/kg; 11/12; assay type: functional; conditions: route intraperitoneal; in short: as §1

| SMILES | Survivors [1] [%] | CPM [2] | CPM [3] | CPM [4] | Mean survival time [6] [days] | CPM [7] | CPM [9] | Mean survival time [11] [days] | Mean survival time [12] [days] | Cytotoxicity [13] [%] | Cytotoxicity [15] [%] | Mean survival time [17] [days] | Cytotoxicity [20] [%] | Cytotoxicity [21] [%] | also measured |
| --- | --- | --- | --- | --- | --- | --- | --- | --- | --- | --- | --- | --- | --- | --- | --- |
| Nc1nc(O)c2nc(S)n([C@@H]3O[C@H](CO)[C@@H](O)[C@H]3O)c2n1 | 50 | 3911 | 23092 | 3633 | 8 | 5372 | 40690 | 7.5 | – | – | – | – | – | – | % cytotoxicity [5]: 43.53%; % cytotoxicity [8]: 61.33%; Survivors [10]: 25% |
| Nc1nc2c(nc(Br)n2[C@@H]2O[C@H](CO)[C@@H](O)[C@H]2O)c(=O)[nH]1 | – | 4387 | 9199 | 5204 | – | 4835 | 16771 | – | 7.7 | 45.44 | 31.33 | 7.1 | – | – | Survivors [14]: 18%; Survivors [16]: 0% |
| Nc1nc(O)c2sc(=S)n(C3O[C@H](CO)[C@@H](O)[C@H]3O)c2n1 (stereo not given in full) | – | 4230 | 43779 | 3111 | – | 15711 | 53493 | – | 7 | 41.38 | 28.89 | >21 | – | – | Survivors [18]: 100%; Survivors [19]: 44% |
| Cn1c(=O)n(C2O[C@H](CO)[C@@H](O)[C@H]2O)c2nc(N)nc(O)c21 (stereo not given in full) | 50 | 6012 | 72000 | 2000 | 7.7 | 35980 | 94100 | 6.3 | – | – | – | – | 57.89 | 58.8 | Survivors [22]: 75% |
| Nc1nc2c(sc(=O)n2[C@@H]2O[C@H](CO)[C@@H](O)[C@H]2O)c(=O)[nH]1 [ISATORIBINE] | – | 12000 | 96680 | 2000 | 8 | 54150 | 107000 | 6 | – | – | – | – | 67.8 | 74.8 | Survivors [23]: 92%; Survivors [24]: 92% |
